Measurements pooled from the literature.
Protocols differ between the studies behind these lines.
CDK4 with cyclin D3: Cyclin-dependent kinase 4, with cyclin D3 (CDK4, Homo sapiens, UniProt P11802)
CDK4: Cyclin-dependent kinase 4 (CDK4, Homo sapiens, UniProt P11802)
CDK4 with cyclin D1: Cyclin-dependent kinase 4, with cyclin D1 (CDK4, Homo sapiens, UniProt P11802)

| Structure (SMILES) | target | assay | conditions | measurement | result |
| --- | --- | --- | --- | --- | --- |
| Cn1cncc1[C@@](O)(COc1ccc(C#N)cc1-c1ccc(OC(F)(F)F)cc1)c1ccc(C#N)cc1 | CDK4 with cyclin D3 | cell-free assay, competition with immobilised ligand | 1 µM | remaining binding | 92% |
| CCOC(=O)[C@H]1Cc2c(cc([N+](=O)[O-])cc2[N+](=O)[O-])[C@@H](O)[C@@]12C(=O)Nc1ccc(Br)cc12 | CDK4 | cell-free assay, inhibitor, TR-FRET | 1 µM | inhibition | 76.3% |
| Cc1nn(C)cc1-c1nc2c(N3CCN(Cc4ccc(Cl)cc4)CC3)c(Cl)cnc2[nH]1 | CDK4 with cyclin D1 | binding, competition with immobilised ligand | 1 µM | remaining binding | 76% |
| O=c1[nH]c2ccccc2n1C1CCN(Cc2ccc(-c3[nH]c4cc5ncnc5cc4nc3-c3ccccc3)cc2)CC1 | CDK4 with cyclin D1 | cell-free assay | 0.5 µM | remaining signal | 108% |
| CCOC(=O)[C@H]1Cc2c(cc([N+](=O)[O-])cc2[N+](=O)[O-])[C@@H](O)[C@@]12C(=O)Nc1c(F)cccc12 | CDK4 | cell-free assay, inhibitor, TR-FRET | 1 µM | inhibition | 52.6% |
| Nc1ncc(-c2nc(N3CCOCC3)nc(N3CCOCC3)n2)c(C(F)F)n1 | CDK4 with cyclin D1 | binding, competition with immobilised ligand | 10 µM | remaining binding | 100% |
| CC(C)(C)c1cc(C=C(C#N)C#N)cc(Br)c1O | CDK4 with cyclin D3 | enzyme activity, inhibitor | 0.5 µM | remaining activity | 96.5% |
| CCOC(=O)[C@H]1Cc2c(cc([N+](=O)[O-])cc2[N+](=O)[O-])[C@H](O)[C@]12C(=O)Nc1cc(Cl)ccc12 | CDK4 | cell-free assay, inhibitor, TR-FRET | 1 µM | inhibition | 38.6% |
| N#CC1(c2ccccn2)CCN(Cc2cc(C(=O)O)c(=O)n3ccccc23)CC1 | CDK4 | cell-free assay, competition with immobilised ligand | 1 µM | remaining binding | 94% |
